Format in all cases: functional
For assay [1], the system named is Rattus norvegicus. The assay can be described thus: Evaluation of antagonistic potency by rat anti-ovulatory assay when administered in 50% propylene glycol / 0.9% saline vehicle. The method, boiled down: (§1)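 Rats with at least two normal 4-day estrous cycles (daily vaginal lavage cytology, at least 12 days) given the analogue subcutaneously in vehicle, 50% propylene glycol/0.9% saline or Mazola corn oil, at noon on proestrus or on diestrus II (24 h earlier). On expected estrus morning, oviducts examined for ovulated eggs. ED50 from percent ovulating versus log-dose, usually three or more dose groups, 10 animals per group.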

Assay [2] has as its system Rattus norvegicus. Put plainly: Evaluation of antagonistic potency by rat anti-ovulatory assay when administered in 50% propylene glycol / 0.9% mazola corn oil vehicle. The procedure, abridged:
as §1

The species named for assay [3] is Rattus norvegicus. Put plainly: Duration of anti-ovulatory activity was measured at noon on diestrus II and the vehicle was 50% propylene glycol /0.9 % mazola corn oil. The procedure, abridged: as §1
For assay [4], the species on record is Rattus norvegicus. Put plainly: Duration of proestrus and the vehicle was 50% propylene glycol /0.9 % mazola corn oil. The method, boiled down: as §1
For assay [5], the species on record is Rattus norvegicus. Put plainly: Duration of anti-ovulatory activity was measured at noon on diestrus II and the vehicle was 50% propylene glycol /0.9 % saline. The method, boiled down: as §1

Structures are written as SMILES. Non-standard residues stand in square brackets, D forms with d. Residues, ends and D or L forms follow the SMILES beside them. dPhe(4-Cl) = N[C@H](Cc1ccc(Cl)cc1)C(=O)O; dPhe(4-F) = N[C@H](Cc1ccc(F)cc1)C(=O)O; d2Nal = N[C@H](Cc1ccc2ccccc2c1)C(=O)O

For 17 molecules, ED50 results are on record in ChEMBL document CHEMBL1122725, “Luteinizing hormone-releasing hormone antagonists containing very hydrophobic amino acids” (1984).

`CC(=O)N[C@H](Cc1ccc(Cl)cc1)C(=O)N[C@H](Cc1ccc(Cl)cc1)C(=O)N[C@H](Cc1ccc2ccccc2c1)C(=O)N[C@@H](CO)C(=O)N[C@@H](Cc1ccc(O)cc1)C(=O)N[C@H](Cc1ccc2ccccc2c1)C(=O)N[C@@H](CC(C)C)C(=O)N[C@@H](CCCN=C(N)N)C(=O)N1CCC[C@H]1C(=O)NCC(N)=O` gave an ED50 with Rattus norvegicus [1] of 400 ug injection-1. For the molecule `CC(=O)N[C@H](C(=O)N[C@H](Cc1ccc(F)cc1)C(=O)N[C@H](Cc1ccc2ccccc2c1)C(=O)N[C@@H](CO)C(=O)N[C@@H](Cc1ccc(O)cc1)C(=O)N[C@H](Cc1ccc2ccccc2c1)C(=O)N[C@@H](CC(C)C)C(=O)N[C@@H](CCCN=C(N)N)C(=O)N1CCC[C@H]1C(=O)NCC(N)=O)[C@@H](C)O`, the ED50 in the assay on Rattus norvegicus [2] is 4.5 ug injection-1; in the assay on Rattus norvegicus [1] it was 7 ug injection-1. `CCNC(=O)[C@@H]1CCCN1C(=O)[C@H](CCCN=C(N)N)NC(=O)[C@H](CC(C)C)NC(=O)[C@@H](Cc1ccc2ccccc2c1)NC(=O)[C@H](Cc1ccc(O)cc1)NC(=O)[C@H](CO)NC(=O)[C@@H](Cc1ccc2ccccc2c1)NC(=O)[C@@H](Cc1ccc(F)cc1)NC(=O)[C@@H]1CCCN1C(C)=O` gave an ED50 in the assay with Rattus norvegicus [1] of 3.4 ug injection-1. For the molecule `CC(=O)N1CCC[C@H]1C(=O)N[C@H](Cc1ccc(Cl)cc1)C(=O)N[C@H](Cc1ccc2ccccc2c1)C(=O)N[C@@H](CO)C(=O)N[C@@H](Cc1ccc(O)cc1)C(=O)N[C@H](Cc1ccc2ccccc2c1)C(=O)N[C@@H](CC(C)C)C(=O)N[C@@H](CCCN=C(N)N)C(=O)N1CCC[C@H]1C(=O)NCC(N)=O`, the ED50 with Rattus norvegicus [2] is given as 3.6 ug injection-1; in the assay with Rattus norvegicus [1] it was 4.8 ug injection-1. As for `CC(=O)N1CCC[C@H]1C(=O)N[C@H](Cc1ccc(F)cc1)C(=O)N[C@H](Cc1ccc2ccccc2c1)C(=O)N[C@@H](CO)C(=O)N[C@@H](Cc1ccc(O)cc1)C(=O)N[C@H](Cc1ccc(N)cc1)C(=O)N[C@@H](CC(C)C)C(=O)N[C@@H](CCCN=C(N)N)C(=O)N1CCC[C@H]1C(=O)NCC(N)=O`, the ED50 in the assay on Rattus norvegicus [1] is given as 72 ug injection-1. Same read-out and setting: to `CCNC(=O)[C@@H]1CCCN1C(=O)[C@H](CCCN=C(N)N)NC(=O)[C@H](CC(C)C)NC(=O)[C@@H](CCCN=C(N)N)NC(=O)[C@H](Cc1ccc(O)cc1)NC(=O)[C@H](CO)NC(=O)[C@@H](Cc1ccc2ccccc2c1)NC(=O)[C@@H](Cc1ccc(Cl)cc1)NC(=O)[C@@H]1CCCN1C(C)=O` belongs 14 ug injection-1. Consider `CC(=O)N[C@H](Cc1ccc(Cl)cc1)C(=O)N[C@H](Cc1ccc(Cl)cc1)C(=O)N[C@H](Cc1c[nH]c2ccccc12)C(=O)N[C@@H](CO)C(=O)N[C@@H](Cc1ccc(O)cc1)C(=O)N[C@H](CCCN=C(N)N)C(=O)N[C@@H](CC(C)C)C(=O)N[C@@H](CCCN=C(N)N)C(=O)N1CCC[C@H]1C(=O)N[C@H](C)C(N)=O` (Ac-[dPhe(4-Cl)][dPhe(4-Cl)][dW]SY[dR]LRP[dA]-NH2), for which the ED50 with Rattus norvegicus [2] came out at 1.2 µg injection-1; with Rattus norvegicus [1] it was 1.8 ug injection-1; in the assay listed under Rattus norvegicus [3], 5 µg; in the assay listed under Rattus norvegicus [4], 1.2 µg. Turning to `CC(=O)N1CCC[C@H]1C(=O)N[C@H](Cc1ccc(Cl)cc1)C(=O)N[C@H](Cc1ccccc1)C(=O)N[C@@H](CO)C(=O)N[C@@H](Cc1ccc(O)cc1)C(=O)N[C@H](Cc1ccc2ccccc2c1)C(=O)N[C@@H](CC(C)C)C(=O)N[C@@H](CCCN=C(N)N)C(=O)N1CCC[C@H]1C(=O)NCC(N)=O`, the ED50 in the assay with Rattus norvegicus [1] is 5.6 ug injection-1. Regarding `CC(=O)N1CCC[C@H]1C(=O)N[C@H](Cc1ccc(F)cc1)C(=O)N[C@H](Cc1ccccc1)C(=O)N[C@@H](CO)C(=O)N[C@@H](Cc1ccc(O)cc1)C(=O)N[C@H](Cc1ccc2ccccc2c1)C(=O)N[C@@H](CC(C)C)C(=O)N[C@@H](CCCN=C(N)N)C(=O)N1CCC[C@H]1C(=O)NCC(N)=O`, in the assay on Rattus norvegicus [1], the ED50 is 12.2 ug injection-1. For `CC(=O)N1CCC[C@H]1C(=O)N[C@H](Cc1ccc(F)cc1)C(=O)N[C@H](Cc1ccc2ccccc2c1)C(=O)N[C@@H](CO)C(=O)N[C@@H](Cc1ccc(O)cc1)C(=O)N[C@H](Cc1ccc2ccccc2c1)C(=O)N[C@@H](CC(C)C)C(=O)N[C@@H](CCCN=C(N)N)C(=O)N1CCC[C@H]1C(=O)NCC(N)=O` (stereo in doubt; 7), the ED50 was 4 µg in the assay with Rattus norvegicus [2], 2.2 ug injection-1 in the assay on Rattus norvegicus [1], 140 µg in the assay filed under Rattus norvegicus [3] and 35 ug injection-1 in the assay listed under Rattus norvegicus [5]. Turning to `CC(=O)N[C@H](Cc1ccc2ccccc2c1)C(=O)N[C@H](Cc1ccc(F)cc1)C(=O)N[C@H](Cc1c[nH]c2ccccc12)C(=O)N[C@@H](CO)C(=O)N[C@@H](Cc1ccc(O)cc1)C(=O)N[C@H](CCCN=C(N)N)C(=O)N[C@@H](CC(C)C)C(=O)N[C@@H](CCCN=C(N)N)C(=O)N1CCC[C@H]1C(=O)NCC(N)=O` (Ac-[d2Nal][dPhe(4-F)][dW]SY[dR]LRPG-NH2), the ED50 in the assay on Rattus norvegicus [1] was found to be 2.4 ug injection-1; in the assay filed under Rattus norvegicus [3] it was 9 µg; in the assay filed under Rattus norvegicus [4], 1.1 µg. `CC(C)C[C@H](NC(=O)[C@@H](Cc1ccc2ccccc2c1)NC(=O)[C@H](Cc1ccc(O)cc1)NC(=O)[C@H](CO)NC(=O)[C@@H](Cc1ccc2ccccc2c1)NC(=O)[C@@H](Cc1ccc(F)cc1)NC(=O)[C@H](COCc1ccccc1)NC(=O)OC(C)(C)C)C(=O)N[C@@H](CCCN=C(N)N)C(=O)N1CCC[C@H]1C(=O)NCC(N)=O`: the ED50 in the assay on Rattus norvegicus [1] is 400 ug injection-1. The same measure, in the same setting: next, `CCNC(=O)[C@@H]1CCCN1C(=O)[C@H](CCCN=C(N)N)NC(=O)[C@H](CC(C)C)NC(=O)[C@@H](CCCN=C(N)N)NC(=O)[C@H](Cc1ccc(O)cc1)NC(=O)[C@H](CO)NC(=O)[C@@H](Cc1ccc2ccccc2c1)NC(=O)[C@@H](Cc1ccc(F)cc1)NC(=O)[C@@H]1CCCN1C(C)=O`: 32 ug injection-1.

Turning to `CC(=O)N[C@H](Cc1ccccc1)C(=O)N[C@H](Cc1ccc(Cl)cc1)C(=O)N[C@H](Cc1c[nH]c2ccccc12)C(=O)N[C@@H](CO)C(=O)N[C@@H](Cc1ccc(O)cc1)C(=O)N[C@H](Cc1c[nH]c2ccccc12)C(=O)N[C@@H](CC(C)C)C(=O)N[C@@H](CCCN=C(N)N)C(=O)N1CCC[C@H]1C(=O)NCC(N)=O`, the ED50 in the assay with Rattus norvegicus [2] came to 74 ug injection-1; in the assay on Rattus norvegicus [1], 160 ug injection-1. The matching figures for `CC(=O)N[C@@H](CO)C(=O)N[C@H](Cc1ccc(F)cc1)C(=O)N[C@H](Cc1ccc2ccccc2c1)C(=O)N[C@@H](CO)C(=O)N[C@@H](Cc1ccc(O)cc1)C(=O)N[C@H](Cc1ccc2ccccc2c1)C(=O)N[C@@H](CC(C)C)C(=O)N[C@@H](CCCN=C(N)N)C(=O)N1CCC[C@H]1C(=O)NCC(N)=O`: 1.4 ug injection-1 and 4.3 ug injection-1. With `CC(=O)N[C@H](Cc1ccc2ccccc2c1)C(=O)N[C@H](Cc1ccc(F)cc1)C(=O)N[C@H](Cc1ccc2ccccc2c1)C(=O)N[C@@H](CO)C(=O)N[C@@H](Cc1ccc(O)cc1)C(=O)N[C@H](CCCN=C(N)N)C(=O)N[C@@H](CC(C)C)C(=O)N[C@@H](CCCN=C(N)N)C(=O)N1CCC[C@H]1C(=O)NCC(N)=O`, the ED50 with Rattus norvegicus [1] is 16 ug injection-1. With `CC(C)C[C@H](NC(=O)[C@@H](Cc1ccc2ccccc2c1)NC(=O)[C@H](Cc1ccc(O)cc1)NC(=O)[C@H](CO)NC(=O)[C@@H](Cc1ccc2ccccc2c1)NC(=O)[C@@H](Cc1ccc(F)cc1)NC(=O)[C@@H]1CCCN1C=O)C(=O)N[C@@H](CCCN=C(N)N)C(=O)N1CCC[C@H]1C(=O)NCC(N)=O`, the values for the ED50 with Rattus norvegicus [2] and in the assay on Rattus norvegicus [1] were 4.4 ug injection-1 and 3 ug injection-1, respectively.
